# Assay results reported in ChEMBL document CHEMBL4177755, “Combating Drug-Resistant Fungi with Novel Imperfectly Amphipathic Palindromic Peptides” (J Med Chem, 2018).
# The source made the active and inactive calls. The calls are words filed in the database; no cut-off is given here.
# Experiments:
# Candida albicans [1] = test: Induction of membrane damage in Candida albicans cgmcc 2.2086 assessed as membrane creping at MFC after 1 hr by atomic force microscopy; assay type: functional, organism-based
# Procedure, shortened: (§1)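 E. coli ATCC 25922 was treated at 1× MBC and C. albicans cgmcc 2.2086 at 1× MFC, each for 1 h. Untreated control cells were processed in parallel without peptide. Surface morphology was imaged by AFM and SEM, and ultrastructure by TEM.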
# Candida albicans [2] = test: Induction of membrane damage in Candida albicans cgmcc 2.2086 assessed as empty regions formation of cytoplasm at MFC after 1 hr by transmission electron microscopy; assay type: functional, organism-based
# Procedure, shortened: (§2)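 E. coli ATCC 25922 or C. albicans cgmcc 2.2086 were treated with peptide at 1× MBC/MFC for 1 h alongside peptide-free controls, then imaged by AFM, SEM or TEM for membrane and ultrastructural changes.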
# Candida albicans [3] = test: Induction of reactive oxygen species generation in Candida albicans cgmcc 2.2086 after 1 hr by DCFH-DA dye-based spectrofluorophotometric method; assay type: functional, organism-based
# Procedure, shortened: (§3)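 E. coli ATCC 25922 and C. albicans cgmcc 2.2086 cells were exposed to a range of peptide concentrations up to 32 μM. ROS levels were read by fluorescence and expressed relative to untreated cells. Values are mean ± SEM of three independent experiments.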
# Candida albicans [4] = test: Induction of membrane damage in Candida albicans cgmcc 2.2086 assessed as intracellular content leakage at MFC after 1 hr by transmission electron microscopy; assay type: functional, organism-based; procedure, shortened: as §2
# RAW264.7 [5] = test: Induction of endotoxin-neutralization in mouse RAW264.7 cells assessed as inhibition of LPS-induced TNFalpha secretion at 2 uM after 18 hrs by ELISA; assay type: functional, cell-based
# Procedure, shortened: (§4)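 RAW 264.7 cells were stimulated with 50 ng/mL LPS with or without peptide at various concentrations. TNF-α in supernatants was measured by ELISA and NO by Griess reagent. Mean ± SEM of three independent experiments, compared against LPS alone.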
# Escherichia coli [6] = test: Induction of reactive oxygen species generation in Escherichia coli ATCC 25922 at 32 uM after 1 hr by DCFH-DA dye-based spectrofluorophotometric method relative to control; assay type: functional
# Procedure, shortened: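 Intracellular ROS in peptide-treated cells were compared with untreated cells; values are mean ± SEM of three independent experiments.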
# Candida albicans [7] = test: Induction of membrane damage in Candida albicans cgmcc 2.2086 assessed as intracellular content leakage at MFC after 1 hr by scanning electron microscopy; assay type: functional, organism-based; procedure, shortened: as §2
# Escherichia coli [8] = test: Antibacterial activity against Escherichia coli ATCC 25922 after 18 hrs in presence of 12.5% human heat-inactivated serum by broth dilution method; assay type: functional; conditions: ATCC 25922, 18 h
# RAW264.7 [9] = test: Immunostimulatory activity in mouse RAW264.7 cells assessed as induction of nitric oxide production by Griess assay; assay type: cell-based
# Procedure, shortened: (§5)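 RAW 264.7 macrophages were exposed to peptide at various concentrations. TNF-α in culture supernatants was measured by ELISA and NO by Griess reagent. Values are means ± SEM of three independent experiments.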
# Lipopolysaccharide (LPS) [10] = test: Binding affinity to Escherichia coli O111:B4 LPS by SPR spectroscopy
# Procedure, shortened: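 Surface plasmon resonance with the peptide immobilized and LPS flowed over it at 3.125−25 μg/mL; binding recorded in response units (RU).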
# Lipopolysaccharide (LPS) [11] = test: Displacement of BODIPY-TR-cadaverine from Escherichia coli O111:B4 LPS at 4 uM after 1 hr by spectrofluorophotometric method relative to control
# Procedure, shortened: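 Fluorescence-based displacement assay: peptide displaces BODIPY-TR-cadaverine from LPS; polymyxin B served as the LPS-binding reference.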
# Escherichia coli [12] = test: Induction of reactive oxygen species generation in Escherichia coli ATCC 25922 at 0.5 to 4 uM after 1 hr by DCFH-DA dye-based spectrofluorophotometric method; assay type: functional, organism-based; procedure, shortened: as §3
# Escherichia coli [13] = test: Change in membrane morphology in Escherichia coli ATCC 25922 assessed as loss of intracellular contents at MBC after 1 hr by transmission electron microscopy; assay type: functional, organism-based; procedure, shortened: as §2
# RAW264.7 [14] = test: Immunostimulatory activity in mouse RAW264.7 cells assessed as induction of TNFalpha secretion by ELISA; assay type: cell-based; procedure, shortened: as §5
# Lipid bilayer [15] = test: Binding affinity to phosphatidylcholine/phosphatidylethanolamine/phosphatidylinositol/ergosterol large unilamellar vesicle assessed as induction of calcein leakage after 15 mins by spectrofluorophotometric method
# Procedure, shortened: (§6)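 Compositions were PG/CL/PE 2:1:7 w/w/w (E. coli membrane mimic; lines 4,5) and PC/PE/PI/ergosterol 5:4:1:2 w/w/w/w (fungal membrane mimic; lines 2,3). Lipids underwent 20 freeze–thaw cycles and were extruded through 100 nm filters; free calcein was removed by gel filtration.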
# Escherichia coli [16] = test: Induction of membrane damage in Escherichia coli ATCC 25922 assessed as appearance of roughened and broken membrane at MBC after 1 hr by scanning electron microscopy; assay type: functional, organism-based; procedure, shortened: as §1
# Candida albicans [17] = test: Induction of membrane damage in Candida albicans cgmcc 2.2086 assessed as membrane creping at MFC after 1 hr by scanning electron microscopy; assay type: functional, organism-based; procedure, shortened: as §1
# Candida albicans [18] = test: Induction of membrane damage in Candida albicans cgmcc 2.2086 assessed as membrane deformation at MFC after 1 hr by scanning electron microscopy; assay type: functional, organism-based; procedure, shortened: as §1
# Lipid bilayer [19] = test: Binding affinity to phosphatidylcholine/phosphatidylethanolamine/phosphatidylinositol/ergosterol large unilamellar vesicle assessed as induction of calcein leakage at 32 uM after 15 mins by spectrofluorophotometric method relative to control; procedure, shortened: as §6
# Escherichia coli [20] = test: Bactericidal activity against Escherichia coli ATCC 25922 at MBC after 5 hrs by time-kill assay; assay type: functional
# Procedure, shortened: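 Time-kill: E. coli ATCC 25922 or C. albicans cgmcc 2.2086 was exposed to peptide at 1× MBC/MFC. At intervals, aliquots were diluted and spread on MHA (bacteria, counted after 24 h at 37 °C) or YPDA (yeast, counted after 48 h at 28 °C). Values are means of three independent assays.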
# RAW264.7 [21] = test: Induction of endotoxin-neutralization in mouse RAW264.7 cells assessed as inhibition of LPS-induced nitric oxide production at 16 uM after 18 hrs by Griess assay relative to control; assay type: functional; conditions: RAW264.7, 18 h; procedure, shortened: as §4
# Escherichia coli [22] = test: Antibacterial activity against Escherichia coli ATCC 25922 after 18 hrs in presence of 50% human heat-inactivated serum by broth dilution method; assay type: functional; conditions: ATCC 25922, 18 h
# Candida albicans [23] = test: Induction of membrane damage in Candida albicans cgmcc 2.2086 assessed as intracellular content leakage at MFC after 1 hr by atomic force microscopy; assay type: functional, organism-based; procedure, shortened: as §2
# Escherichia coli [24] = test: Disruption of cytoplasmic membrane electrical potential in Escherichia coli ATCC 25922 at MBC after 800 secs by DiSC3-5 dye-based fluorescence spectrophotometric method; assay type: functional, organism-based
# Candida albicans [25] = test: Disruption of cytoplasmic membrane electrical potential in Candida albicans cgmcc 2.2086 at MFC after 800 secs by DiSC3-5 dye-based fluorescence spectrophotometric method; assay type: functional, organism-based
# Procedure, shortened: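 Cells were loaded with the membrane potential-sensitive dye DiSC3-5, and its release on peptide treatment (various concentrations, including 1× MBC/MFC) was monitored as increasing fluorescence over 800 s.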
molecule,measurement,setting,value
H-RRIRIIIRIRR-NH2,Activity,Candida albicans [1],Active
same,Activity,Candida albicans [2],Active
same,Activity,Candida albicans [3],Dose-dependent effect
same,Activity,Candida albicans [4],Active
same,inhibition,RAW264.7 [5],Active
same,fold change (FC),Escherichia coli [6],2
same,Activity,Candida albicans [7],Active
same,MIC,Escherichia coli [8],4 µM
same,Activity,RAW264.7 [9],Non-Toxic
same,Activity,Lipopolysaccharide (LPS) [10],Dose-dependent effect
same,inhibition,Lipopolysaccharide (LPS) [11],68%
same,Activity,Escherichia coli [12],inactive
same,Activity,Escherichia coli [13],Active
same,Activity,RAW264.7 [14],Non-Toxic
same,Activity,Lipid bilayer [15],Dose-dependent effect
same,Activity,Escherichia coli [16],Active
same,Activity,Candida albicans [17],Active
same,Activity,Candida albicans [18],Active
same,Activity,Lipid bilayer [19],62%
same,Activity,Escherichia coli [20],>99.99%
same,inhibition at 16 µM,RAW264.7 [21],100%
same,MIC,Escherichia coli [22],8 µM
same,Activity,Candida albicans [23],Active
CC[C@H](C)[C@H](NC(=O)CN)C(=O)NCC(=O)N[C@@H](C)C(=O)N[C@H](C(=O)N[C@@H](CC(C)C)C(=O)N[C@@H](CCCCN)C(=O)N[C@H](C(=O)N[C@@H](CC(C)C)C(=O)N[C@H](C(=O)N[C@H](C(=O)NCC(=O)N[C@@H](CC(C)C)C(=O)N1CCC[C@H]1C(=O)N[C@@H](C)C(=O)N[C@@H](CC(C)C)C(=O)N[C@H](C(=O)N[C@@H](CO)C(=O)N[C@@H](Cc1c[nH]c2ccccc12)C(=O)N[C@H](C(=O)N[C@@H](CCCCN)C(=O)N[C@@H](CCCNC(=N)N)C(=O)N[C@@H](CCCCN)C(=O)N[C@@H](CCCNC(=N)N)C(=O)N[C@@H](CCC(N)=O)C(=O)N[C@@H](CCC(N)=O)C(N)=O)[C@@H](C)CC)[C@@H](C)CC)[C@@H](C)O)[C@@H](C)O)C(C)C)C(C)C [MELITTIN],Activity,Escherichia coli [24],Active
same,Activity,Candida albicans [25],Active
